Columns and labels:
Type in all cases: ADME, organism-based
Cavia porcellus [1] = species on record: Cavia porcellus; experiment: Tested for antimuscarinic potency on guinea pig heart force; conditions: for Kb: Cavia porcellus, Heart, read-out: pA2 (converted)
How it was run: (§1)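 Guinea pig heart (force and rate) antagonism of carbachol as agonist; pA2 from Schild plot with slope constrained to 1; six to eight replications. Where an antagonist lowered the carbachol maximum at 1×10^-5 M, −log Kb was instead calculated from log(Dr − 1) = log[ant.] − log Kb at a single antagonist concentration of 3×10^-6 M.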

Rattus norvegicus = species on record: Rattus norvegicus; experiment: Tested for antimuscarinic potency on rat bladder; conditions: for Kb: Rattus norvegicus, read-out: pA2 (converted)
Cavia porcellus [2] = species on record: Cavia porcellus; experiment: Tested for antimuscarinic potency on guinea pig heart rate; conditions: for Kb: Cavia porcellus, Heart, read-out: pA2 (converted); how it was run: as §1
Cavia porcellus [3] = species on record: Cavia porcellus; experiment: Tested for antimuscarinic potency on guinea pig ileum; conditions: for Kb: Cavia porcellus, Ileum, read-out: pA2 (converted)

Row | Structure (SMILES) | pA2 (Cavia porcellus [1]) | pA2 (Rattus norvegicus) | pA2 (Cavia porcellus [2]) | pA2 (Cavia porcellus [3]) | Kb (Cavia porcellus [1]) [nM] | Kb (Cavia porcellus [2]) [nM] | Kb (Rattus norvegicus) [nM] | Kb (Cavia porcellus [3]) [nM]
1 | C[N+](C)(C)C[C@@H]1CS[C@@](c2ccccc2)(C2CCCCC2)O1.[I-] (stereo in doubt; (-)4) | 8.16 | 7.45 | 7.99 | 7.86 | – | – | – | –
2 | C[N+](C)(C)C[C@@H]1CS[C@](c2ccccc2)(C2CCCCC2)O1.[I-] (racemic) | – | 8.05 | – | 8.26 | 7.76 | 7.24 | – | –
3 | C[N+](C)(C)C[C@@H]1CS[C@](c2ccccc2)(C2CCCCC2)O1.[I-] (stereo in doubt; (+)-2) | 8.1 | 8.29 | 8.05 | 8.57 | – | – | – | –
4 | C[N+](C)(C)C[C@@H]1CS[C@](c2ccccc2)(C2CCCCC2)O1.[I-] (stereo in doubt; (-)2) | 8.07 | 7.61 | 8.06 | 7.86 | – | – | – | –
5 | C[N+](C)(C)C[C@@H]1CS[C@@](c2ccccc2)(C2CCCCC2)O1.[I-] (racemic) | 8.13 | 8.22 | 7.91 | 8.38 | – | – | – | –
6 | C[N+](C)(C)C[C@@H]1CS[C@@](c2ccccc2)(C2CCCCC2)O1.[I-] (stereo in doubt; (+)4) | 8.47 | 8.58 | 8.35 | 8.79 | – | – | – | –
7 | CN(C)C[C@@H]1CS[C@](c2ccccc2)(C2CCCCC2)O1 (racemic) | – | – | – | – | 33.1 | 37.2 | 44.7 | 12
8 | CN1[C@@H]2CC[C@H]1C[C@@H](OC(=O)C(CO)c1ccccc1)C2 (stereo partly drawn) [ATROPINE] | – | – | – | – | – | – | 1.29 | –
9 | CN(C)C[C@@H]1CS[C@@](c2ccccc2)(C2CCCCC2)O1 (racemic) | – | – | – | – | 263 | 162 | 123 | 37.2

Reference: ChEMBL document CHEMBL1124194, “Enantioselectivity of muscarinic antagonists. Isomeric 2-cyclohexyl-2-phenyl-5-[(dimethylamino)methyl]-1,3-oxathiolane methiodides” (J Med Chem, 1988)
